The text below walks through data of ChEMBL document CHEMBL1125027, “Synthesis and cytotoxicity studies of 8-amino-6-methyl-2-beta-D-ribofuranosyl-1,2,3,5,6,7-hexaazaacenaphthyle ne (7-aza-TCN) and the corresponding 2'-deoxy- and arabinonucleoside analogues” (1990).

Assay [1] concerns L1210. The experiment in a line: Growth rate of L1210 tumor cells at a concentration of 100 uM. In kind it is functional, Mus musculus. A digest of the protocol: (§1)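 Murine leukemia L1210 grown in static suspension in Fischer's medium with test compound for 3 days, counted daily. Growth rate = slope of log cell number vs time relative to control, computed as control doubling time (about 12 h) / treated doubling time, expressed as %. Values are single experiments unless footnoted as the average of three.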

Assay [2] has as its system HEp-2. The experiment in a line: Growth rate of H.Ep.2 tumor cells at a concentration of 100 uM. The format is functional, Homo sapiens. A digest of the protocol:
(§2)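 Human epidermoid carcinoma H.Ep.2 monolayers kept in exponential growth in Eagle's basal medium (Hanks' salts) with 0.5 g/L NaHCO3 and 15% heat-inactivated calf serum. 2 × 10^4 cells seeded per flask; after 1 day, compound-containing medium added. Trypsin/EDTA harvest and counts of two flasks per group on days 1, 2 and 4. Growth rate = control doubling time (about 19 h) / treated doubling time, as % of control.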

Assay [3] has as its system L1210. The experiment in a line: Growth rate of L1210 tumor cells at a concentration of 50 uM. In kind it is functional, Mus musculus. A digest of the protocol: as §1
Assay [4] deals with HEp-2. The experiment in a line: Growth rate of H.Ep.2 tumor cells at a concentration of 50 uM. The format is functional, Homo sapiens. A digest of the protocol: as §2
Assay [5] concerns HEp-2. The experiment in a line: Growth rate of H.Ep.2 tumor cells at a concentration of 10 uM. The format is functional, Homo sapiens. A digest of the protocol:
as §2

Assay [6] deals with L1210. The assay is described as follows: Growth rate of L1210 tumor cells at a concentration of 10 uM. In kind it is functional, Mus musculus. A digest of the protocol: as §1

Consider `CN1N=C(N)c2nn([C@H]3C[C@H](O)[C@@H](CO)O3)c3ncnc1c23`, for which the results for the Growth rate in assay [1] and in assay [2] were 83% and 100%, respectively.
`CN1N=C(N)c2nn(C3O[C@H](CO)[C@@H](O)[C@H]3O)c3nc(S(C)(=O)=O)nc1c23` (stereo not given in full) came in with a Growth rate in assay [1] of 86%.
`CSc1nc2c3c(nn(C4O[C@H](CO)[C@@H](O)[C@H]4O)c3n1)C(N)=NN2C` (stereo not given in full) returned a Growth rate in assay [1] of 81%.
In the case of `CN1N=C(N)c2nn(C3O[C@H](CO)[C@@H](O)[C@@H]3O)c3ncnc1c23` (stereo not given in full), the Growth rate is listed as 75% in assay [3] and 62% in assay [4].
In the case of `CN1N=C(N)c2nn(C3O[C@H](CO)[C@@H](O)[C@H]3O)c3ncnc1c23` (stereo not given in full), the Growth rate was 63% in assay [1] and 67% in assay [2].
Turning to `CN1N=C(N)c2nn(C3O[C@H](CO)[C@@H](O)[C@H]3O)c3nc(NN)nc1c23` (stereo not given in full), the Growth rate is 88% in assay [5] and 86% in assay [6].
